Assay outcomes deposited in PubChem BioAssay by several laboratories.
Only some compounds are listed: those with a hit (about 4.9% of all), similar ones and a draw of the others.
STAT3 act: STAT3 signaling activation; U3A cells, IL-6 STAT3-luciferase reporter, luminescence; 100% = signal with IL-6 EC80 alone; activation (% of control), % at 5.6 µM; 190,000 tested, 0.91% active; AID 871;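 active = activation above the screen-wide mean of compound activation plus 3 SD, cut at about 130% in these data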
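Material: STAT3-luciferase reporter U3A cells; Probe or stimulus: IL-6 (33 ng/mL); Incubation: compound pre-incubation 1 h before IL-6, then 6 h stimulation at 37 °C; Technique: luminescence from STAT3-driven luciferase reporter; Evaluation: % activation versus median of IL-6-stimulated wells; Controls: IL-6-only high control.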
FLuc stim CS: firefly luciferase counter-screen for stimulation assays | P08659 | AID 1027 | 200,000 tested, under 10 active | activation factor at 10 µM | ATPlite luciferase biochemical, luminescence, 10 min; 0 = ATP-free wells, 1 = DMSO control;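 active = luciferase activation factor, scaled between plate controls, of at least 2 with compound at 10 µM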
Target sequence (P08659 whole entry, looked up): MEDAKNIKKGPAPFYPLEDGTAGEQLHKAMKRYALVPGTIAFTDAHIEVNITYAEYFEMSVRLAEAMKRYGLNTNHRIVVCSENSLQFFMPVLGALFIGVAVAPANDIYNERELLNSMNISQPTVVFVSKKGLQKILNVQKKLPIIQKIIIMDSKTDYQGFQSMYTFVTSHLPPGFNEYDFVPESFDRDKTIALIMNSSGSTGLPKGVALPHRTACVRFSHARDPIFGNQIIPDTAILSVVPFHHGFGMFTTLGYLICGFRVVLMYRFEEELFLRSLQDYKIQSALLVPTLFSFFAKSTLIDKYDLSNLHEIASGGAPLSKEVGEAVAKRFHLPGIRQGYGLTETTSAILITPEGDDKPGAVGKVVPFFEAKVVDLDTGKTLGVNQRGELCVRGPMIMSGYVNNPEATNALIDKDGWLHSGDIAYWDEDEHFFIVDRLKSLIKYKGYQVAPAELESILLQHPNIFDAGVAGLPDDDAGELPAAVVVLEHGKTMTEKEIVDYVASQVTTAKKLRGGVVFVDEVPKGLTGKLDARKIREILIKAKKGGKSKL
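Assay system: Luciferase/luciferin detection reagent, cell-free biochemical luciferase assay / Read-out: luciferase activation / Benchmarks: No-ATP low control, compound-free enzyme-plus-ATP high control / Medium: PBS buffer for ATP / Detection: luminescence measurement of luciferase light output / Schedule: 10 min at ambient temperature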
FLuc inhib CS: Photinus pyralis luciferase inhibition counter-screen. P08659. ATPLite firefly luciferase biochemical luminescence, 10 min. inhibition, % at 10 µM. 200,000 tested, 1.5% active. AID 1006;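 active = inhibition above about 50% when tested at 10 µM, limit read from the data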
STAT1 inh: STAT1 signaling inhibition. inhibition, % at 5.5 µM. 200,000 tested, 0.35% active. NIH 3T3 STAT1-luciferase reporter, IFN-gamma, luminescence;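 active = inhibition above a set limit, the mean inhibition across all tested compounds plus 3 SD, cut at about 34% in these data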
STAT1 activator: increases IFN-gamma driven STAT1 reporter signal. NIH 3T3 STAT1-luciferase reporter, luminescence; 100% = IFN-gamma alone, no compound. activation (% of control), % at 5.5 µM. 200,000 tested, 2.6% active. AID 932;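 active = activation above the screen-wide mean activation plus 3 SD, cut at about 130% in these data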
STAT3 inh: STAT3 signaling inhibition; 190,000 tested, 0.89% active; inhibition, % at 5.5 µM; U3A cells, IL-6 STAT3-luciferase reporter, luminescence; host cell line lacks STAT1;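 active = inhibition above the mean inhibition across all screened compounds plus 3 SD, cut at about 44% in these data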
Of the large screens only hits and unclear results are named; the others gave an inactive call.

O=C(Nc1cc2c(oc1=O)CCCC2=O)c1cccc(Cl)c1	none
CC(=O)CSc1ccc(-c2nc3cc(C)c(C)cc3[nH]2)cn1	FLuc inhib CS 85, STAT1 inh 85, STAT3 inh 103
O=C(/C=C/Nc1ccc(F)cc1F)c1ccco1	FLuc inhib CS 97, STAT1 inh 77, STAT3 inh 84
Oc1ccc(-c2n[nH]c(C(F)(F)F)c2-c2ccccc2)c(O)c1	STAT1 inh 41, STAT3 inh 72
O=C(CCCc1cccs1)Nc1nccs1	none
COc1cc(SC)ccc1C(=O)NCCOc1ccc(F)cc1	STAT1 activator 135.4
COC(=O)c1cn(NC(=O)C2CCC(C)CC2)c(=O)c2ccccc12 (stereo not drawn)	none
Nc1nc(-c2ccc(-c3ccccc3)cc2)cs1	FLuc inhib CS 71.7, STAT1 activator 140.8
CC(=O)Nc1ccc(/C=N/N2CCCCC2)cc1	STAT1 activator 135
O=C(O)C1C2CCC(C2)C1C(=O)Nc1nc2ccccc2s1 (stereo not drawn)	none
O=C(c1cc(-c2ccccc2)nc2ccccc12)N1CCOCC1	none
Cc1cccc(C(=O)O/N=C2\CCCc3ccccc32)c1	FLuc inhib CS 80.6
C/C(=N\NC(=O)OC(C)(C)C)c1ccccc1Br	STAT1 activator 132
O=C(/C=C/c1ccc(N2CCCCC2)c([N+](=O)[O-])c1)c1ccc(O)cc1	STAT1 activator 143
Cc1ccc2[nH]c(O)c(N=NC(=O)C(C)n3cnc4ccccc4c3=O)c2c1 (stereo not drawn)	none
Cc1ccc(-c2nn(C)c(=O)c3ccccc23)cc1CNC(=O)Cn1nc(-c2ccccc2)c2ccccc2c1=O	none
Cc1ccccc1NC(=O)COC(=O)c1cc(=O)c2ccccc2o1	none
O=C(NCc1ccoc1)c1ccc(NC(=O)c2ccccc2Cl)cc1	STAT3 act 133
Cc1cc(N/N=C/c2cccc(Br)c2)nc2ccccc12	none
Nc1ccc(N=Nc2ccc(N)cc2)cc1	FLuc inhib CS 64.0
Cn1c(CN2CCCC2)nc2cc(NC(=O)COc3ccc(Cl)cc3)ccc21	none
CCN1CC=C2C(C#N)=C(N)C(C#N)(C#N)C(CCc3ccccc3)C2C1 (stereo not drawn)	STAT3 act 140.8
Cc1ccc(-c2ccc(SCC(=O)NCC3CCCO3)nn2)cc1 (stereo not drawn)	none
c1ccc2c(-c3csc(-c4ccncc4)n3)c[nH]c2c1	STAT3 act 144.0, STAT1 activator 147.3
S=C(NNc1ccc2ccccc2c1)NC1CCCCC1	none
Cc1ccc2nc(-c3ccc(SCC(=O)N4CCc5ccccc54)nc3)[nH]c2c1	STAT3 act 143.0, FLuc inhib CS 78.0, STAT1 activator 130.9
COc1ccc(C(=O)Nn2c(SCC(=O)NCC3CCCO3)nc3ccccc3c2=O)cc1 (stereo not drawn)	FLuc inhib CS 82, STAT1 inh 47, STAT3 inh 77
CN=C(c1ccc(C)cc1)n1c(=S)nc(-c2ccc(C)cc2)n(C)c1=S	none
COc1ccc(OC(=O)c2ccc3nsnc3c2)cc1	none
COc1ccc(NC(=O)c2cc(C(C)C)on2)cc1OC	none
CC/C(=N\NC(=O)c1ccc(CN(C)S(=O)(=O)c2ccc(C)cc2)cc1)c1ccc(OC(F)F)cc1	none
Cc1cnc(NC(=O)COc2ccccc2Cl)s1	FLuc inhib CS 91, STAT1 inh 61, STAT3 inh 92
O=C(CSc1ccc(-c2ccc(F)cc2)nn1)N1CCOCC1	none
O=[N+]([O-])c1ccc2nc(-c3ccccc3)oc2c1	STAT1 activator 148
O=C(N=c1nc2ccccn2s1)c1ccccc1	FLuc inhib CS 95 (no result: STAT3 act, STAT1 inh, STAT1 activator, STAT3 inh)
O=C1CCC(/C=C/c2ccccc2)=NN1Cc1ccc(F)cc1	none
CCOc1ccc(NC(=O)Nc2ccc3nsnc3c2)cc1	none
Cc1cccc(-c2noc(CN(C(=O)c3ccc4c(c3)OCO4)C(C)C)n2)c1	none
Cc1ccc(O)c(C2=Nc3ccccc3C2(C)C)c1	STAT1 activator 147
CCOC(=O)c1nn(-c2ccc(C)cc2)cc1C(=O)c1ccccc1	FLuc inhib CS 64, STAT1 activator 144
Clc1ncccc1-c1nnn(-c2ccccc2)n1	FLuc inhib CS 70.5, STAT1 activator 133.5 (no result: STAT3 act, STAT3 inh)
C=CCNc1ncnc2c1cnn2-c1cccc(C)c1	STAT1 activator 141.5
Fc1ccccc1-c1nc2ccccc2[nH]1	FLuc inhib CS 55.4, STAT1 activator 133.7
COCCCNc1nc2c(-c3ccc(Cl)cc3)nnn2c2ccccc12	none
O=C(/C=C/c1cccc(Oc2ccccc2)c1)N1CCOCC1	STAT1 activator 139.2
O=C(O)c1ccc2c(c1)C(=O)N(c1cccc(S(=O)(=O)Nc3cccc(C(F)(F)F)c3)c1)C2=O	none
C=CCOc1ccc(/C=N/NC(=O)CN2CCOCC2)cc1OCC	none
Cc1ccc(-c2cc(C(=O)N3CCN(c4ncccn4)CC3)c3cc(Br)ccc3n2)o1	none
O=[N+]([O-])c1ccc(N/N=C/c2cn(Cc3ccc(F)cc3)c3ccccc23)nc1	none
CC(C)(C)C(=O)Nc1sc2c(c1C(=O)Nc1ccccn1)CCCC2	none
O=C(NC(=S)Nc1ccc2[nH]ncc2c1)c1ccccc1	none
O=C(Cc1cccs1)N/N=C/C=C\c1ccco1	none
O=c1cc(-c2ccc(O)cc2)oc2ccc(O)cc12	STAT1 activator 150
CCN(CC)S(=O)(=O)c1cccc(NC(=O)c2cc(=O)[nH]c3ccccc23)c1	none
CC1(C)Cc2ccccc2C(/C(C#N)=N/O)=N1	none
Cc1cccc(C(=O)N[C@H](C(=O)Nc2nc3ccccc3[nH]2)C(C)C)c1	none
Cc1ccsc1C(=O)NNC(=O)C1CC=CCC1C(=O)O (stereo not drawn)	STAT1 activator 144
Cn1c(/C=C/c2ccccc2)nc2ccccc21	FLuc inhib CS 93.8, STAT1 inh 74.9, STAT3 inh 89.4
Cc1nn(-c2ccc(F)cc2)c(N)c1C1(O)C(=O)Nc2ccccc21 (stereo not drawn)	none
O=C(Nc1ccc2oc(-c3ccccc3)nc2c1)c1ccccc1F	STAT1 activator 146
O=C(NCC1CCCO1)c1ccc(N2CCCCC2)nc1 (stereo not drawn)	none
c1ccc(-c2cn3c(n2)-c2ccccc2C3)cc1	FLuc inhib CS 87.2
Cc1sc(NC(=O)c2ccccc2F)c(CN2CCCCC2)c1C	none
Cc1cccc(C(=O)N(Cc2nc3ccccc3c(=O)[nH]2)C2CCCCC2)c1	none
C/C(CC(=O)Nc1ccc(N(C)C)cc1)=N\NC(=O)c1ccccn1	STAT1 activator 140
CCOC(=O)C1C(C(=O)NN)C1C(=O)Nc1ccccc1 (stereo not drawn)	none
CC(C)NC(=O)COC(=O)CNC(=O)c1cc(Cl)cc([N+](=O)[O-])c1	none
CC(C)CC(=O)Nc1ccc(C(=O)Nc2cccc(O)c2)cc1	STAT1 activator 131.5
